Source: PubChem BioAssay
A selection: hits, their analogues and other compounds. The true share with any hit is near 2.4%.
EP2 modulator – EP2 receptor modulators, cAMP readout, primary screen, cell-based, HTRF cAMP, PGE2 stimulation. Prostaglandin E2 receptor EP2 subtype (Homo sapiens), P43116. EP2-expressing cells, cAMP HTRF FRET, PGE2 co-stimulation. induction, % at 25 µM. hit rate 0.83% among 260,000. AID 940, 2007;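 active means compounds whose cAMP rise, as percent of the full-agonist control response, exceeds 60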;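 further: rat C6 glioma line stably carrying human EP2 under a CMV promoter; the protocol text gives 20 µM as final concentration; 100% = response of wells given 1 µM PGE2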
Target sequence (P43116 whole entry, looked up): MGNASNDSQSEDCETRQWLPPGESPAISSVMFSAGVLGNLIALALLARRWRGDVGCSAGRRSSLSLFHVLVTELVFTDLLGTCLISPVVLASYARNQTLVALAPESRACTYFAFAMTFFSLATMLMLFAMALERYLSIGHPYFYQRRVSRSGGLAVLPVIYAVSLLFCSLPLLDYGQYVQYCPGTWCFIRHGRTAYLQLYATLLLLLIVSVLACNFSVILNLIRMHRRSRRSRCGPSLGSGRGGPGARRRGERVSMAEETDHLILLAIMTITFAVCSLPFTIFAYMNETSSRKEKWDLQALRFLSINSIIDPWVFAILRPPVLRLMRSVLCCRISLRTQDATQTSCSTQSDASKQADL
b-catenin transl – modulators of beta-catenin nuclear translocation, primary screen, imaging, HeLa cells, immunofluorescence, high-content. hit rate 0.3% among 190,000. nuclear translocation activity, % at 5 µM;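 active means nuclear translocation activity above 50% at 5 µM, with a well cell count of 50 or more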;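 further: per-cell ratio of nuclear to cytoplasmic median beta-catenin stain intensity; plate controls were DMSO negative control for no effect and GSK-3 inhibitor IX positive control for full effect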
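Technique: fluorescence imaging of beta-catenin antibody stain plus DAPI / Material: human HeLa cell line / Incubation: compound treatment 24 h, 37°C, 5% CO2 / Read-out basis: % activation of per-cell nuclear versus cytoplasmic median beta-catenin signal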
TbHK1 inh – Trypanosoma brucei hexokinase 1 inhibitors, primary screen, biochemical, G6PDH-coupled NADH absorbance, MLSCN library | hexokinase 1 [Trypanosoma brucei] | recombinant TbHK1, G6PDH-coupled NADH A340 | inhibition, % at 10 µM | hit rate 0.11% among 220,000 | AID 1430, 2008;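 active means inhibition of 50% or more in the single-dose primary screen; inactive means inhibition below 50%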
EP2 antag – human EP2 receptor antagonists, primary screen, TR-FRET cAMP, C6 glioma cells; Prostaglandin E2 receptor EP2 subtype (Homo sapiens), P43116; C6 glioma cells expressing human EP2; cells stimulated with saturating PGE2; inhibition, % at 25 µM; hit rate 0.52% among 260,000; AID 1422, 2008;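 active means percent inhibition above 40 after rounding to a whole number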;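 further: rat C6 glioma host cells with rolipram phosphodiesterase inhibitor present; the protocol text gives 20 µM as final concentration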
HMGR II inh – inhibitors of E. faecalis class II HMGR, primary screen, biochemical, Enterococcus faecalis; inhibition, % at 10 µM; purified E. faecalis HMGR, NADPH absorbance 340 nm kinetic; hit rate 0.41% among 190,000; HMG-CoA reductase (Enterococcus faecalis, mvaE); AID 1066, 2008;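 active means inhibition above a set limit, the median over all tested compounds plus 3 SD, cut at about 9.5% in these data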;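 further: enzyme runs in reverse so mevalonate oxidation gives rising NADPH absorbance; 0% = complete reaction with DMSO and 100% = background rate lacking mevalonate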
MT stabilize HCS – microtubule stabilizers in HeLa cells, primary screen, imaging, high-content imaging. HeLa tubulin immunostaining HCS, 24 h; share of cells brighter than vehicle mean+2SD. hit rate 0.83% among 200,000. % tubulin-high responders, % at 10 µM;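 active means plate Z-score above 3 for both tubulin-high and condensed-nucleus cell shares, with cell loss under 80%, at 10 µM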;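 further: anti alpha tubulin signal scored within the nucleus-defined area of each cell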
Starred values were filed as active, the others as inactive; x = no result given; ! = repeats disagree.

SMILES	EP2 modulator	b-catenin transl	TbHK1 inh	EP2 antag	HMGR II inh	MT stabilize HCS
COc1ccc(NC(=S)NCCc2c[nH]c3ccccc23)c(OC)c1	-57.9	4.5	0.1	55.0*	3.1	4.1
O=C(CCn1c(=O)oc2ccccc21)N1CCCCCC1	19.3	-2.2	0.9	5.9	0.5	2.9
O=C(Nc1ncc(Cc2ccc(SC(F)F)cc2)s1)c1ccccc1	-28.7	1.8	-1.4	x	-1.5	33.6*
COCCCn1c(=N)c(C(=O)NC(C)c2ccccc2)cc2c(=O)n3cc(C)ccc3nc21 (stereo not given)	5.2	x	x	5.3	x	x
O=C(COc1ccccc1C(=O)N/N=C\c1ccc(O)c(O)c1)N/N=C/c1ccc(O)c(O)c1	5.5	0.4	-4.5	x	28.7*	4.8
COc1ccc(C(=O)N2CCn3c2nc2ccccc23)cc1	-18.3	-0.5	2.4	-0.7	-5.2	2.2
O=C(CSc1nnnn1-c1cccc2ccccc12)Nc1ccc(N2CCOCC2)c(Cl)c1	-42.9	-2.6	-7.2	0.5	-2.2	3.1
COc1cccc(CN2CCN(Cc3cnn(C)c3C)[C@@H](C)C2)c1	2.5	x	x	x	x	x
CC(=O)c1ccc(NC(=O)CSc2nc3c(c(C(F)(F)F)n2)CCc2ccccc2-3)cc1	5.8	x	x	13.9	x	x
CS(=O)(=O)N1CCCC(C(=O)NCc2ccco2)C1 (stereo not given)	4.0	-1.0	0.8	7.5	-1.4	3.2
Cc1ccc(S(=O)(=O)ON2C(=O)c3ccccc3C2=O)c(C)c1	11.0	1.1	-13.3	13.9	17.1*	4.6
O=C(/C=C\Nc1ccc(Cl)cn1)c1ccc(Br)cc1	2.4	-0.1	-11.0	5.9	10.9*	2.6
O=C(CN1C(=O)[C@@H]2CCCN2C(=O)c2ccccc21)NCc1cccc(Cl)c1	5.8	x	x	6.0	x	x
O=C(Cc1ccc(Cl)cc1)Nc1ccc2oc(=O)ccc2c1	-22.3	0.2	1.4	7.1	x	x
Cc1ccc2oc(-c3cccc(NC(=S)NC(=O)/C=C/c4ccco4)c3)nc2c1	-8.8	11.2	-31.0	7.9	-6.2	37.2*
c1ccc2nc(N3CCCC3)c(N3CCCC3)nc2c1	68.0*!	-1.7	1.3	11.0	-0.1	2.1
Cc1ccc(NC(=O)/C(=C/c2cccc(Br)c2)NC(=O)c2ccco2)cc1	12.7	0.7	38.8	4.2	1.0	1.6
Oc1ccc(Cl)cc1-c1cc(-c2ccccc2)n[nH]1	-5.6	3.2	2.6	7.4	0.8	1.9
CO/N=C\CC(=O)Nc1ccc(Oc2ccccc2)cc1	1.0	164.8*	-3.4	10.6	-0.9	26.9*
CCC(C)NS(=O)(=O)c1ccc(OCC(=O)N2CCCCCC2)cc1 (stereo not given)	-48.6	x	x	5.8	x	x
Cc1nn(-c2ccccc2)c(Cl)c1/C=N/NC(=O)c1ccc(NS(=O)(=O)c2cccs2)cc1	-12.6	3.0	-37.9	23.1	9.6*	2.6
Cc1ccc(CN(Cc2cc3c(C)ccc(C)c3[nH]c2=O)C(=O)c2cnccn2)cc1	-26.0	x	x	18.2	x	x
CCN(CC)c1ccc(-c2n[nH]c(=S)n2-c2ccccc2C)cc1	30.4	0.3	-2.9	4.7	14.1*	6.9
O=C(CCn1c(=O)oc2ccccc21)NCc1cccs1	16.6	2.7	2.7	13.2	12.8*	2.3
Cc1cc(-c2cncnc2C2CCCN(CC(=O)NCc3cccs3)C2)on1 (stereo not given)	-30.9	x	x	x	x	x
CSc1ccc(-c2nnn(Cc3ccccn3)n2)cc1	-41.0	-0.7	-1.4	9.8	-0.1	3.8
COc1ccc(C2(NC(=O)c3c(C(C)C)noc3C)CCCCC2)cc1	-13.7	x	x	6.6	x	x
O=C(c1ccc(Cl)cc1)N1N=C(C(F)(F)F)CC1(O)C1CCCCC1 (stereo not given)	15.7	x	x	10.4	x	x
